# From PubChem BioAssay
# Active and inactive are the calls of the source.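 How the source made its calls, unless noted: active means current rise at least 3 SD above the untreated control mean in each of two repeat wells; inactive means the rest.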
# Assays:
# [1] = nonspecific flux increase, KCNQ1-free cells – parental CHO cells, counter-screen for KCNQ1 potentiator project (AID 493006;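 active means duplicate-averaged activation above buffer control mean plus 5 SD of those controls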;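 on activation: fluorescence ratio of max minus min over baseline after K+ and Tl+ depolarization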); settings: parental CHO-K1 cells, FluxOR thallium flux, at 10 µM; stronger effect = higher value
# Method in brief: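 Benchmarks – buffer and R-L3 controls · Assay system – untransfected host CHO-K1 cells with FluxOR thallium dye · Measure – fluorescence change ratio scaled 0% buffer, 100% R-L3 · Technique – kinetic thallium-flux fluorescence · Timing – overnight 37 °C plating, 90 min RT dye, 20 min compound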
# [2] = biological target: Potassium voltage-gated channel subfamily KQT member 1 (Homo sapiens) (UniProt P51787); experiment: enhancement of KCNQ1 channel thallium flux – FluxOR thallium flux, CHO cells, duplicates, confirmation (AID 493007;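 active means potentiation averaged over duplicate wells exceeding buffer-only control mean by more than 3 SD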;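 on outcome: cells depolarized by a potassium plus thallium sulfate stimulus after compound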); settings: KCNQ1 cell line, FluxOR thallium flux fluorescence, at 10 µM; stronger effect = higher value, % of reference activator effect, buffer zero
# Potassium voltage-gated channel subfamily KQT member 1 (Homo sapiens), sequence (P51787 whole entry, looked up): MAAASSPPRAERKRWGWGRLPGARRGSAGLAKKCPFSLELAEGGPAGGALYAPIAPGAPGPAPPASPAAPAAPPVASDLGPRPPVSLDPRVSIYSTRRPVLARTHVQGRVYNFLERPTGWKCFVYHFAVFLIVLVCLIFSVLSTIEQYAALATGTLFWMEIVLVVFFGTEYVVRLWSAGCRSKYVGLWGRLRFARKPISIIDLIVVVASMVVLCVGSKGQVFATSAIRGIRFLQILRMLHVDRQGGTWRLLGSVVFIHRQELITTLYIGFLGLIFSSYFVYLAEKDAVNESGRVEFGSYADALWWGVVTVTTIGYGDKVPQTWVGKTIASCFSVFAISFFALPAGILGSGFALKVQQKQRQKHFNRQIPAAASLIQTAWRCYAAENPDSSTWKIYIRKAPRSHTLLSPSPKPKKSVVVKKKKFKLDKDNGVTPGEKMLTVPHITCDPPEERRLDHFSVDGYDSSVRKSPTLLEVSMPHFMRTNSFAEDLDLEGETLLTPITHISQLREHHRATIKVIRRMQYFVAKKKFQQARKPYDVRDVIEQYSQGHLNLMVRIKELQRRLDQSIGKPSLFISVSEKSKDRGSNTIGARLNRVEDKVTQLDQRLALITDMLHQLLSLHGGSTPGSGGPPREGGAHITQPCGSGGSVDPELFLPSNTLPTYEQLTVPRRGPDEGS
# Method in brief: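 Material: CHO cells stably expressing the KCNQ1 potassium channel / Times: dye 90 min then compound 20 min, both at room temperature / Detection: kinetic thallium influx fluorescence with FluxOR dye, 10 s baseline, 110 s post-stimulus / Benchmarks: buffer-only wells as 0% and R-L3 activator as 100% / Replicates: each compound tested in duplicate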
# [3] = biological target: Potassium voltage-gated channel subfamily KQT member 2 (Rattus norvegicus) (UniProt O88943); experiment: KCNQ2 thallium flux enhancement – KCNQ2-CHO-K1 cells, selectivity assay for KCNQ1 potentiator project (AID 493009;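 active means mean duplicate potentiation above the buffer control mean plus 5 SD of buffer wells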;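 further: assay conditions were tuned for KCNQ1 rather than KCNQ2 modulators; signal is max minus min fluorescence divided by baseline after thallium stimulus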); settings: FluxOR thallium flux fluorescence, at 10 µM; stronger effect = higher value, scaled: buffer 0, activator control 100
# Potassium voltage-gated channel subfamily KQT member 2 (Rattus norvegicus), sequence (O88943 whole entry, looked up): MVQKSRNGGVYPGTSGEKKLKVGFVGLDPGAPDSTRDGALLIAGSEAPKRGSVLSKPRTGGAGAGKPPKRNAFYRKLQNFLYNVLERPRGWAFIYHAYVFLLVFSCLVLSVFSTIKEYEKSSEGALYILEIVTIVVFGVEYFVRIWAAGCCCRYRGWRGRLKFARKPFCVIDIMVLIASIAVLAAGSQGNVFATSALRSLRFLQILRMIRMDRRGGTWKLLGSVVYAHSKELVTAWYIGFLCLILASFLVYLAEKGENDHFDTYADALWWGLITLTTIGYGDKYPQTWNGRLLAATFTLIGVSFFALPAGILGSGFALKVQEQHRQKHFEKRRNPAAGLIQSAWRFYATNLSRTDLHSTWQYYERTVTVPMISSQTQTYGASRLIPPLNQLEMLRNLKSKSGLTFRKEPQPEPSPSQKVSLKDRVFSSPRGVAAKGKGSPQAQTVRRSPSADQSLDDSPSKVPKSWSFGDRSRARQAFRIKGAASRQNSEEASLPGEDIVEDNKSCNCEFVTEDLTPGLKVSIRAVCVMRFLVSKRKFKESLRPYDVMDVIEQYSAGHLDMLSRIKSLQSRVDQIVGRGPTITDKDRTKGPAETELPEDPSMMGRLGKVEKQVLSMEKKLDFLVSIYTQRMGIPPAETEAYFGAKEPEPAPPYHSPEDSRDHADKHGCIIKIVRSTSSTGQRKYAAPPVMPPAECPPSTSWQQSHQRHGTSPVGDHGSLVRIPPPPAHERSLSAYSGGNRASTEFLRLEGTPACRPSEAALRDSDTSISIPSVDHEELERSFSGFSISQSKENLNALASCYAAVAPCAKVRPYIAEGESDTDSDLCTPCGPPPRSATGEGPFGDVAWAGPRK
# [4] = biological target: Potassium voltage-gated channel subfamily KQT member 1 (Homo sapiens) (UniProt P51787); experiment: KCNQ1 activators by electrophysiology – IonWorks patch clamp, KCNQ1-CHO cells, orthogonal assay for KCNQ1 potentiator project, confirmation (AID 493184); settings: automated patch clamp current, at 10 µM; stronger effect = higher value
# Method in brief: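 Probe or stimulus: depolarizing pulse to +40 mV from -90 mV; Material: CHO cells carrying KCNQ1; Compound: one dose, 10 µM final; Signal: automated voltage clamp, amphotericin B perforated patch; Read-out basis: percent current increase versus pre-compound level; Buffer or medium: pH 7.4 external bath; Replication: duplicates.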
SMILES,activation [1],outcome [2],outcome [3],outcome [4],potentiation [2],outcome [1],potentiation [3]
Cc1nn(-c2ccccc2)c2nc(C(Cl)(Cl)Cl)[nH]c(=O)c12,145% (active),inactive,inactive,inactive,–,–,–
COCCCn1c(=S)[nH]c2sc3c(c2c1=O)CCCS3,147% (active),–,inactive,inactive,30.5% (active),–,–
O=C(CCc1ccccc1)Nc1nccs1,–,inactive,inactive,inactive,–,inactive,–
COC(=O)c1cccc(NC(=O)CSc2nncn2-c2ccccn2)c1,–,inactive,inactive,inactive,–,inactive,–
O=C(N/N=C1/C(=O)c2cccc3cccc1c23)c1ccc(Cl)cc1,145% (active),–,inactive,inactive,83.5% (active),–,–
O=C(N/N=C/c1cccnc1)c1ccco1,–,inactive,inactive,inactive,–,inactive,–
COc1cccc(OC)c1OCCOCCN1CCN(C)CC1,–,inactive,inactive,inactive,–,inactive,–
CCN(c1ccccc1)S(=O)(=O)c1ccc(OC)c(NC(=O)COc2ccc(C(C)=O)cc2)c1,–,inactive,inactive,inactive,–,inactive,–
Cc1ccc(OCCN2C(=O)c3ccccc3C2=O)c([N+](=O)[O-])c1,–,inactive,inactive,inactive,–,inactive,–
Cc1csc(=O)n1CCC(=O)OCC(=O)NCc1ccc(F)cc1,–,inactive,–,inactive,–,inactive,186% (active)
O=c1[nH]sc2ccccc12,–,inactive,inactive,inactive,–,inactive,–
COc1ccc(CCNC(=O)c2ccc(N(C)S(=O)(=O)c3ccc(C)cc3)cc2)cc1OC,–,inactive,inactive,inactive,–,inactive,–
O=C(NC(=S)Nc1ccccc1N1CCCC1)c1ccco1,174% (active),–,–,inactive,21.5% (active),–,174% (active)
O=C(NCc1ccccc1)/C(=C/c1ccccc1)NC(=O)c1ccco1,–,inactive,inactive,inactive,–,inactive,–
CCC(Cc1ccccc1)n1c(=S)[nH]c2ccccc2c1=O (stereo not given),–,–,inactive,inactive,19% (active),inactive,–
COC(=O)c1cn(NC(=O)Cc2ccc(Cl)c(Cl)c2)c(=O)c2ccccc12,–,inactive,–,inactive,–,inactive,252% (active)
CC(=O)SCC(=O)N=c1sc2cc(F)ccc2n1C,–,inactive,inactive,inactive,–,inactive,–
CCc1ccccc1NC(=O)C1CCN(C(=O)N2CCOc3ccccc32)CC1,–,inactive,inactive,inactive,–,inactive,–
CCC1(c2ccc(Cl)cc2)NC(=S)N(c2ccccc2)N1 (stereo not given),405% (active),–,–,inactive,150% (active),–,375% (active)
CN1C(=O)CC(N2CCN(CC(=O)N3CCCC3)CC2)C1=O (stereo not given),–,inactive,inactive,inactive,–,inactive,–

SMILES,activation [1],outcome [2],outcome [3],outcome [4],potentiation [2],outcome [1],potentiation [3]
Cc1ccc(-c2csc3ncnc(SCc4ccc(C(=O)O)cc4)c23)cc1,197% (active),–,–,inactive,36.5% (active),–,175% (active)
N#C/C(=C/c1cn(-c2ccccc2)nc1-c1cccc(S(=O)(=O)N2CCOCC2)c1)C(=O)NCc1ccco1,–,inactive,inactive,inactive,–,inactive,–
O=C(c1ccccn1)c1ncc(C(F)(F)F)cc1Cl,–,inactive,inactive,inactive,–,inactive,–
COCCCn1c(=S)[nH]c2sc3c(c2c1=O)CCCC3,366% (active),–,–,inactive,138% (active),–,346% (active)
O=C1NC(=S)SC1=C1CCCC1,142% (active),–,–,inactive,24.5% (active),–,166% (active)
COC(=O)c1sccc1NC(=O)CSc1ccccc1NS(=O)(=O)c1ccc(Cl)cc1,–,–,inactive,inactive,17.5% (active),inactive,–
CCN(CC)c1ccc(/C=N/Nc2nc3ccccc3[nH]2)c(O)c1,–,inactive,inactive,inactive,–,inactive,–
O=C(NC(=S)N1CCN(Cc2ccc3c(c2)OCO3)CC1)c1ccc(Cl)cc1,260% (active),–,–,inactive,86% (active),–,298% (active)
COc1ccc(/C=N/N=C2/NC(=O)C(c3ccccc3)S2)c(OC)c1 (stereo not given),–,inactive,inactive,inactive,–,inactive,–
Oc1[nH]c2ccc(Br)cc2c1N=NC(=S)NCC1CCCO1 (stereo not given),182% (active),–,–,inactive,37.5% (active),–,204% (active)
O=C(c1c[nH]c(C(=O)C(Cl)(Cl)Cl)c1)c1ccc(F)cc1Cl,145% (active),–,–,inactive,47% (active),–,160% (active)
CCn1c(O)c(N=NC2=NC(=O)CS2)c2ccccc21,–,inactive,–,inactive,–,inactive,145% (active)
O=C(COc1ccccc1[N+](=O)[O-])Nc1cccnc1,186% (active),–,–,inactive,41.5% (active),–,172% (active)
NC(=O)NC(=O)C[n+]1cccc(/C=N/O)c1,–,inactive,inactive,inactive,–,inactive,–
CCOC(=O)c1cnc(SCC(=O)Nc2nc(C)c(C)s2)nc1N,–,inactive,inactive,inactive,–,inactive,–
CN(CC(=O)Nc1c(Cl)cccc1Cl)C(=O)c1n[nH]c2ccccc12,–,inactive,inactive,inactive,–,inactive,–
O=C(Nc1nc(=O)c2ccccc2s1)c1ccc(Cl)cc1,246% (active),–,–,inactive,85.5% (active),–,242% (active)
O=C(NC(=S)NCc1ccccc1)c1cccs1,167% (active),–,–,inactive,81% (active),–,232% (active)
CCc1cc2c(=O)[nH]c(-c3ccccn3)nc2s1,–,–,–,inactive,26% (active),inactive,226% (active)
O=C(NC(=S)NCCc1ccccc1)c1cccc(Cl)c1,182% (active),–,–,inactive,141% (active),–,342% (active)

SMILES,activation [1],outcome [2],outcome [3],outcome [4],potentiation [2],outcome [1],potentiation [3]
Cc1nn(CC2CC2)c(=O)n1-c1ccc(F)cc1,–,inactive,inactive,inactive,–,inactive,–
CN(C)CCCn1c(=O)n(C2CCCCC2)c(=O)c2c3c(sc21)CCCCC3,167% (active),–,–,inactive,224% (active),–,154% (active)
CCN1C(=O)/C(=C\C(=O)c2cccs2)c2cc(Br)ccc21,–,inactive,inactive,inactive,–,inactive,–
CSc1nc(-c2ccccc2)[nH]c(=S)c1C(C)=O,520% (active),–,–,inactive,138% (active),–,474% (active)
Cc1c(CCC(=O)N2CCC[C@H]2C(=O)O)c(=O)oc2c(C)c3oc4c(c3cc12)CCCC4,–,inactive,inactive,inactive,–,inactive,–
CCC(=O)Nc1cc(-c2nn3c(C)nnc3s2)ccc1C,–,inactive,inactive,inactive,–,inactive,–
Cc1ccc(C)c(N(CC(=O)NC2CCCC2)C(=O)CCC(=O)Nc2nccs2)c1,–,inactive,inactive,inactive,–,inactive,–
Cc1ccc(-n2c(C)cc(/C=N/NC(=O)CC3(C)OCCO3)c2C)c(C)c1,–,inactive,inactive,inactive,–,inactive,–
COc1ccc2nc(NC(=S)NC(=O)c3ccco3)sc2c1,–,–,–,inactive,42% (active),inactive,175% (active)
c1ccc(CCCNc2ncnc3nc[nH]c23)cc1,316% (active),–,–,inactive,78.5% (active),–,291% (active)
O=C(N/N=C/c1ccccn1)c1sc2ccccc2c1Cl,156% (active),–,–,inactive,41% (active),–,207% (active)
COc1ccc(-c2cnc3c(c2)CCC3(C#N)C#N)cc1,–,inactive,inactive,inactive,–,inactive,–
CC(C)NC(=O)C1CCN(c2ccc(S(=O)(=O)N3CCOCC3)cc2Cl)CC1,–,inactive,inactive,inactive,–,inactive,–
C=CCN(c1ccccc1)S(=O)(=O)c1cccc(C(=O)Nc2cccc(C)n2)c1,290% (active),–,–,inactive,224% (active),–,358% (active)
Cc1cc(Br)ccc1OCC(=O)NNC(=O)c1cnccn1,–,inactive,inactive,inactive,–,inactive,–
CCOC(=O)c1c(NC(=S)NC(=O)c2ccco2)sc2c1CCCC2,–,inactive,inactive,inactive,–,inactive,–
O=c1cc(-c2c(F)c(F)c(F)c(F)c2F)oc2ccccc12,–,inactive,inactive,inactive,–,inactive,–
CC(CCc1ccccc1)NC(=O)c1ccccc1C(=O)O (stereo not given),–,inactive,inactive,inactive,–,inactive,–
Cc1ccc(C(=O)Nc2nc3ccccc3c(=O)s2)cc1,186% (active),–,–,inactive,35.5% (active),–,216% (active)
Cc1cccc(OCC(=O)O/N=C(\N)c2ccc(Cl)cc2)c1,–,inactive,inactive,inactive,–,inactive,–
